# Laboratory results from ChEMBL document CHEMBL1944542, “Coumarin polysulfides inhibit cell growth and induce apoptosis in HCT116 colon cancer cells” (2012).
# Active and inactive are the calls of the source. No cut-off for these calls is given here.
# Experiments:
# [1] = biological target: T1, M-phase inducer phosphatase 1 (Homo sapiens) (UniProt P30304); assay: Inhibition of recombinant human GST-tagged cdc25A phosphatase activity using 3-O-methyl fluorescein phosphate at 100 uM
# T1 sequence (whole entry): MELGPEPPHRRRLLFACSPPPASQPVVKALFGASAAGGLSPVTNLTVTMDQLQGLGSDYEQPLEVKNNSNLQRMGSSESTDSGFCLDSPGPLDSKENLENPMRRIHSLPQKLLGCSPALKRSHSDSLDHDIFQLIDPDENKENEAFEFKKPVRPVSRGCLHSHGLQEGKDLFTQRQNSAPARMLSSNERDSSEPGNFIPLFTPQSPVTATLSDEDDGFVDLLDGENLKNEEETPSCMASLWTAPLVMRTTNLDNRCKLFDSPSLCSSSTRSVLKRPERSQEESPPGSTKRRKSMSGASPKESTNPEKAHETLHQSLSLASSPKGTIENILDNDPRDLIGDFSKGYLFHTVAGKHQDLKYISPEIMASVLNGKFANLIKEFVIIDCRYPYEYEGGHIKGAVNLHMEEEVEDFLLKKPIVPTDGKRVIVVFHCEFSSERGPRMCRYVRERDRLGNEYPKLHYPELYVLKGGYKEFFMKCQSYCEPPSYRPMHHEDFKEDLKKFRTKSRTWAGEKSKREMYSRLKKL
# Method in brief: (§1)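 Test concentration 100 µM. Fluorescence (ex 475 / em 510 nm) read every 20 min for 2 h at 30 °C. Residual activity expressed relative to DMSO set at 100%.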
# HCT-116 [2] = assay: Cell cycle arrest in human HCT116 cells assessed as accumulation at G1 phase at 25 uM after 24 hrs using propidium iodide staining by cytofluorometry (reference value: 62.34%); format: functional
# HCT-116 [3] = assay: Induction of apoptosis in human HCT116 cells assessed as decrease in cdc25C level at 50 uM by Western blotting; format: functional, cell-based; details: TDE = time-dependent effect
# HCT-116 [4] = assay: Induction of apoptosis in human HCT116 cells assessed as decrease in bcl-2 level by Western blotting; format: functional, cell-based; details: TDE = time-dependent effect
# Method in brief: (§2)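 HCT116 cells left untreated or exposed for 0.5–24 h. 50 µg protein separated on 12.5% SDS-PAGE and transferred to PVDF. bcl-2, bax or cytochrome c antibodies applied at 1:1000 overnight at 4 °C, with GAPDH loading control. For cytochrome c, cytosolic extracts were made by snap-freezing PBS-resuspended cells and clearing at 12500×g.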
# HCT-116 [5] = assay: Cell cycle arrest in human HCT116 cells assessed as accumulation at G2/M phase at 50 uM after 24 hrs using propidium iodide staining by cytofluorometry (reference value: 23.45%); format: functional
# HCT-116 [6] = assay: Induction of apoptosis in human HCT116 cells assessed as PARP cleavage at 50 uM from 24 to 72 hrs by Western blotting; format: functional, cell-based
# Method in brief: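 HCT116 cells exposed to 50 µM for 24, 48 and 72 h, with 0.05% DMSO control. RIPA lysates (75 µg) run on 7.5% SDS-PAGE and transferred to PVDF. Anti-PARP blot, with nucleolin as loading control. Cleavage read as the 116 kDa band converting to 89 kDa.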
# HCT-116 [7] = assay: Cell cycle arrest in human HCT116 cells assessed as accumulation at subG1 phase at 50 uM after 24 hrs using propidium iodide staining by cytofluorometry (reference value: 1.8%); format: functional
# HCT-116 [8] = assay: Cytotoxicity against human HCT116 cells expressing p53 assessed as reduction in cell viability after 24 hrs by MTT assay; format: functional, cell-based
# Method in brief: (§3)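 p53-positive HCT116 cells kept in McCoy's 5A with 10% FCS at 37 °C and 5% CO2. Seeded at 1 x 10^4 per well and incubated overnight. Treated at 12.5–200 µM, DMSO-dissolved, for 8, 24 or 48 h, with 0.05% DMSO control. MTT (5 mg/ml) added for the final 1 h at 37 °C. Formazan dissolved in SDS/DMSO/acetic acid and absorbance read at 595 nm. Means ± SD, n = 3.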
# HCT-116 [9] = assay: Induction of apoptosis in human HCT116 cells assessed as increase in p53 level at 50 uM from 8 to 48 hrs by Western blotting; format: functional, cell-based
# Method in brief: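 HCT116 cells exposed to 50 µM for 8, 24 and 48 h, with 0.05% DMSO control. Lysates run on SDS-PAGE and blotted with anti-p53 (DO-1) at 1:1000 for 1 h at room temperature. GAPDH used as loading control.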
# HCT-116 [10] = assay: Cell cycle arrest in human HCT116 cells assessed as accumulation at G1 phase at 50 uM after 24 hrs using propidium iodide staining by cytofluorometry (reference value: 62.34%); format: functional
# HCT-116 [11] = assay: Induction of apoptosis in NAC treated human HCT116 cells assessed as PARP cleavage at 50 uM treated 0.5 hrs before NAC challenge measured after 24 to 72 hrs by Western blotting; format: functional, cell-based
# Method in brief: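 HCT116 cells pretreated with 5 mM NAC (water stock) for 0.5 h, then exposed to 50 µM for 24, 48 and 72 h. Cells lysed in RIPA with protease inhibitors. 75 µg protein run on 7.5% SDS-PAGE and blotted to PVDF. PARP probed at 1:1000 overnight at 4 °C. Nucleolin or GAPDH used as loading control.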
# HCT-116 [12] = assay: Cell cycle arrest in human HCT116 cells assessed as accumulation at S phase at 50 uM after 24 hrs using propidium iodide staining by cytofluorometry (reference value: 4.91%); format: functional
# HCT-116 [13] = assay: Cytotoxicity against human HCT116 cells expressing p53 assessed as reduction in cell viability at 25 uM after 24 hrs by MTT assay; format: functional; method in brief: as §3
# HCT-116 [14] = assay: Induction of apoptosis in human HCT116 cells assessed as increase in gammaH2AX level at 50 uM from 24 to 72 hrs by Western blotting; format: functional, cell-based
# HCT-116 [15] = assay: Induction of apoptosis in human HCT116 cells assessed as increase in caspase 3/7 activation at 50 uM from 24 to 48 hrs by Western blotting; format: functional, cell-based
# Method in brief: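 HCT116 cells treated with 0 or 50 µM for 24 and 48 h. Lysed on ice in Tris/MgCl2/NP-40/DTT buffer. Separated on 12.5% SDS-PAGE and probed with caspase 3 antibody for full-length protein and cleavage products. Representative of at least 3 blots.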
# HCT-116 [16] = assay: Induction of apoptosis in human HCT116 cells assessed as increase in bax level by Western blotting; format: functional, cell-based; details: TDE = time-dependent effect; method in brief: as §2
# HCT-116 [17] = assay: Cytotoxicity against human HCT116 cells expressing p53 assessed as cell viability at 50 uM after 48 hrs by MTT assay; format: functional; details: HCT-116, 48 h, read-out: Activity; method in brief: as §3
# HCT-116 [18] = assay: Cell cycle arrest in human HCT116 cells assessed as accumulation at G2/M phase at 25 uM after 24 hrs using propidium iodide staining by cytofluorometry (reference value: 23.45%); format: functional
# HCT-116 [19] = assay: Induction of apoptosis in human HCT116 cells assessed as increase in release of cytochrome C into cytosol by Western blotting; format: functional, cell-based; method in brief: as §2
# HCT-116 [20] = assay: Cytotoxicity against human HCT116 cells expressing p53 assessed as reduction in cell viability at 100 to 200 uM after 24 hrs by MTT assay; format: functional, cell-based; method in brief: as §3
# [21] = biological target: T2, M-phase inducer phosphatase 3 (Homo sapiens) (UniProt P30307); assay: Inhibition of recombinant human GST-tagged cdc25C phosphatase activity using 3-O-methyl fluorescein phosphate at 100 uM; method in brief: as §1
# T2 sequence (whole entry): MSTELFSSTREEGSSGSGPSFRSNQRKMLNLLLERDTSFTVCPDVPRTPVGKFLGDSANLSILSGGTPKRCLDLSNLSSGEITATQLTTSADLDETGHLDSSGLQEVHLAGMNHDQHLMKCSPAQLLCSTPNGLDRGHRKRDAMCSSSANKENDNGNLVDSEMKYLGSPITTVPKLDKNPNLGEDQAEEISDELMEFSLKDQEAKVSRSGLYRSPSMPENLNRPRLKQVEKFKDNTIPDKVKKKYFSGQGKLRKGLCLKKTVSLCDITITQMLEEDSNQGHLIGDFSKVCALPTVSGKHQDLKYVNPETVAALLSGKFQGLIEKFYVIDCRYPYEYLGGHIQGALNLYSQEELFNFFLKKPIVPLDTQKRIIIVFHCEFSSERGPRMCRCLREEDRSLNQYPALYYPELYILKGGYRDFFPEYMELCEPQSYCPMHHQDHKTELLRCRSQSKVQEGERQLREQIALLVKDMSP
# HCT-116 [22] = assay: Cytotoxicity against human HCT116 cells expressing p53 assessed as reduction in cell viability at 50 uM after 24 hrs by MTT assay; format: functional; method in brief: as §3
# HCT-116 [23] = assay: Cell cycle arrest in human HCT116 cells assessed as accumulation at subG1 phase at 25 uM after 24 hrs using propidium iodide staining by cytofluorometry (reference value: 1.8%); format: functional
# HCT-116 [24] = assay: Cell cycle arrest in human HCT116 cells assessed as accumulation at S phase at 25 uM after 24 hrs using propidium iodide staining by cytofluorometry (reference value: 4.91%); format: functional
# HCT-116 [25] = assay: Cytotoxicity against human HCT116 cells expressing p53 assessed as reduction in cell viability at 50 uM by MTT assay; format: functional, cell-based; details: TDE = time-dependent effect; method in brief: as §3
# LNCaP = assay: Induction of apoptosis in human LNCAP cells assessed as increase in caspase 3/7 activation at 20 ug/ml after 24 hrs by Western blotting; format: functional, cell-based
# Method in brief: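 LNCaP cells grown in RPMI 1640 with 10% FCS, then treated with 20 µg/ml doxorubicin (water stock) for 24 h or left untreated. Lysates run on 12.5% SDS-PAGE and probed for full-length and cleaved caspase 3.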
# HCT-116 [26] = assay: Cytotoxicity against human HCT116 cells expressing p53 assessed as reduction in cell viability at 50 uM from 24 to 48 hrs by MTT assay; format: functional, cell-based; method in brief: as §3
# HCT-116 [27] = assay: Induction of apoptosis in human HCT116 cells assessed as PARP cleavage at 50 uM from 24 to 48 hrs by Western blotting; format: functional, cell-based
# Method in brief: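 HCT116 cells (McCoy's 5A, 10% FCS, 37 °C, 5% CO2) exposed to 50 µM compound (DMSO stock; 0.05% DMSO control) for 24, 48 and 72 h. Total extract in RIPA buffer with protease inhibitors, 75 µg protein run on 7.5% SDS-PAGE, blotted to PVDF. Anti-PARP 1:1000 overnight at 4 °C. 116 kDa full-length and 89 kDa cleaved bands scored. Nucleolin as loading control.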
Structure (SMILES),inhibition [1],inhibition [21],Activity (HCT-116 [6]),Activity (HCT-116 [8]),Activity (HCT-116 [9]),Activity (HCT-116 [13]),Activity (HCT-116 [14]),viability at 50 µM (HCT-116 [17]),Activity (HCT-116 [20]),Activity (HCT-116 [22]),Activity (HCT-116 [25]),Activity (HCT-116 [26]),Activity (HCT-116 [27]),also measured
COc1ccc2c(CSSSCc3cc(=O)oc4cc(OC)ccc34)cc(=O)oc2c1,Active,Active,Active,Dose-dependent effect,Active,22%,Active,20%,Active,50%,tde,–,–,Activity (HCT-116 [2]): 14.33%; Activity (HCT-116 [3]): tde; Activity (HCT-116 [4]): tde; Activity (HCT-116 [5]): 63.19%; Activity (HCT-116 [7]): 10.43%; Activity (HCT-116 [10]): 13.59%; Activity (HCT-116 [11]): inactive; Activity (HCT-116 [12]): 3.9%; Activity (HCT-116 [15]): Active; Activity (HCT-116 [16]): tde; Activity (HCT-116 [18]): 66.07%; Activity (HCT-116 [19]): Active; Activity (HCT-116 [23]): 12.28%; Activity (HCT-116 [24]): 4.61%
COc1cccc2c1C(=O)c1c(O)c3c(c(O)c1C2=O)C[C@@](O)(C(=O)CO)C[C@@H]3O[C@H]1C[C@H](N)[C@H](O)[C@H](C)O1,–,–,–,–,–,–,–,–,–,–,–,–,–,Activity (LNCaP): Active
C=CCSSCC=C,–,–,–,–,–,–,–,–,–,–,–,Active,Active,–
C=CCSSSSCC=C,–,–,–,–,–,–,–,–,–,–,–,Active,–,–

# Now from value to compound, other results behind:
inhibition [1],inhibition [21],Structure (SMILES),Activity (HCT-116 [6]),Activity (HCT-116 [8]),Activity (HCT-116 [9]),Activity (HCT-116 [13]),Activity (HCT-116 [14]),viability at 50 µM (HCT-116 [17]),Activity (HCT-116 [20]),Activity (HCT-116 [22]),Activity (HCT-116 [25]),Activity (HCT-116 [26]),Activity (HCT-116 [27]),also measured
Active,Active,COc1ccc2c(CSSCc3cc(=O)oc4cc(OC)ccc34)cc(=O)oc2c1,Active,Dose-dependent effect,Active,30%,Active,20%,Active,50%,tde,Active,Active,–
Active,Active,COc1cc(N(C)C)cc(CN(C)CCc2ccc([N+](=O)[O-])cc2)c1O,–,–,–,–,–,–,–,–,–,–,–,–
